Measurements from publication PMC3500602 (Free radical research, 2011).
pIC50: −log10 of the molar value.

Tests used:
[1] = Rate constant for the oxidation of Mn^IIP with oxygen; settings: estimated from Mn^IITM-4-PyP^4+ value and structure-activity relationship
[2] = test system: Caco-2 cells; assay: Identification of species involved in cytotoxicity; format: cell-based, human
In short: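 Caco-2 cells at 10,000/well in alpha-MEM with 10% FBS; after 24 h at 37°C, 5% CO2, exposed to 30 µM Mn porphyrin, 3.3 mM ascorbate or both, with or without 1,500 units/mL catalase or 5 mM mannitol, for 96 h. Cells PBS-washed, WST-1 added for 2 h at 37°C, A450/595 read, % viability versus no-drug cells after cell-free blank subtraction.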

[3] = cited from earlier work; for SOD activity log kcat (O2^·−): cyt c assay, 0.05 M phosphate buffer, pH 7.8, 25 ± 1°C
[4] = Metal-centered reduction potential E1/2 for Mn^IIIP/Mn^IIP redox couple; format: physicochemical
[5] = test system: human epithelial colorectal adenocarcinoma Caco-2; assay: WST-1-based cytotoxicity assay, Caco-2; format: cell-based; settings: read-out: IC50 values for MnPs in the absence of ascorbate; Caco-2, 96 h, WST-1, no ascorbate
[6] = test system: four tumour cell lines (Caco-2, HCT116, 4T1 and Hela); assay: WST-1-based cytotoxicity assay, statements across the four tumour cell lines; settings: for toxicity of MnP in its own right: absence of ascorbate, 30 µM MnP, HCT116, 4T1, Hela; for effect of low levels on the cell: Figures 5 and 6; for cytotoxicity relative to MnTnHex-2-PyP^5+ in the presence of ascorbate: slopes of curves in Figure 5
[7] = test system: SOD-deficient E. coli; settings: cited from earlier work; for efficacy in protecting SOD-deficient E. coli: ortho vs meta
[8] = n-octanol-water partition coefficient, log Pow; format: physicochemical
[9] = plastic-backed silica-gel TLC plates, 1:1:8 = KNO3(sat):H2O:CH3CN; cited from earlier work
[10] = cited from earlier work
[11] = test system: 4T1 mouse breast carcinoma cells; assay: Clonogenic assay, 4T1; format: cell-based; settings: 4T1, ascorbate 1 mM or MnTnHex-2-PyP^5+ 15 and 30 µM alone, 24 h
[12] = test system: HCT116 human colorectal carcinoma cells; assay: Clonogenic assay, HCT116; format: cell-based; settings: HCT116, ascorbate 0.5 mM or MnTnHex-2-PyP^5+ 15 and 30 µM alone, 24 h
[13] = MnTnHex-2-PyP^5+ levels in tumour and muscle by LCMS/MS; format: in vivo, Balb/c mice
In short: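 Female Balb/c mice (6–8 weeks, ~22 g) bearing subcutaneous flank 4T1 tumours (10^6 cells), treated from ~200 mm3 for 15 days with porphyrin 1 mg/kg twice daily sc, with or without sodium ascorbate 2 g/kg twice daily ip given 1 h later. Tumour and opposite-leg muscle homogenised, deproteinised with 1% acetic acid in methanol, dried, reconstituted; porphyrin by LC-MS/MS, µM in homogenate.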

[14] = test system: 4T1 tumour cells; assay: LCMS/MS analysis of MnTnHex-2-PyP^5+ levels in 4T1 cells; format: in vitro ADME, mouse
In short: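 4T1 cells at 1,440,000 per plate in 10 mL DMEM (high glucose, 10% FBS), attached 24 h (~80% confluence), then given 0.5 or 1 mM ascorbate, 5, 15 or 30 µM porphyrin, or combinations, for 24 h. PBS-rinsed, RIPA-lysed on ice, sonicated, spun; lysate porphyrin by LC-MS/MS normalised to Bradford protein. Intracellular concentration calculated assuming 2.19 µL cell volume/mg protein.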

With `CC[n+]1ccccc1-c1c2nc(c(-c3cccc[n+]3CC)c3ccc([n-]3)c(-c3cccc[n+]3CC)c3nc(c(-c4cccc[n+]4CC)c4ccc1[n-]4)C=C3)C=C2.[Mn+2]` [Mn^IITE-2-PyP^4+] the “rate constant for the reaction with O2” value [1] was 80000 M⁻¹ s⁻¹.
In the case of `CCCCCC[n+]1cccc(-c2c3nc(c(-c4ccc[n+](CCCCCC)c4)c4ccc([n-]4)c(-c4ccc[n+](CCCCCC)c4)c4nc(c(-c5ccc[n+](CCCCCC)c5)c5ccc2[n-]5)C=C4)C=C3)c1.[Mn+3]` [MnTnHex-3-PyP^5+, Mn(III) meso-tetrakis(N-n-hexylpyridinium-3-yl)porphyrin], the “toxicity of MnP by itself to Caco-2 cells” value ([2]; Caco-2, 30 µM MnP, no ascorbate, Figure 9) is listed as “less toxic”, the “effect of mannitol on cytotoxicity” value ([2]; Caco-2, 5 mM mannitol, 4 days) is listed as “blocked significantly” and the “SOD activity log kcat (O2^·−)” value [3] is listed as 6.64. The “E1/2 difference relative to MnTE-2-PyP^5+ (more negative)” value [4] was ~150 mV, the “E1/2 difference relative to MnTnHex-2-PyP^5+ (less positive / more negative)” value [4] was ~ 250 mV and the pIC50 [5] was 3.85. The “toxicity of MnP in its own right” value [6] was “not significantly toxic”, the “effect of low levels on the cell” value [6] was “beneficial” and the “accumulation within E. coli cell relative to MnTnHex-2-PyP^5+” value ([7]; absence of exogenous reductant) was “several-fold more”. For the same compound, the “fold more lipophilic than MnTnHex-2-PyP^5+” value [8] was ~ 10 fold.
For `C[n+]1ccc(-c2c3nc(c(-c4cc[n+](C)cc4)c4ccc([n-]4)c(-c4cc[n+](C)cc4)c4nc(c(-c5cc[n+](C)cc5)c5ccc2[n-]5)C=C4)C=C3)cc1.[Mn+3]` [MnTM-4-PyP^5+, Mn(III) meso-tetrakis(N-methylpyridinium-4-yl)porphyrin, reference compound], the “SOD activity log kcat (O2^·−)” value [3] is given as 6.58 and the “Lipophilicity Rf” value [9] is given as 0.064.
In the case of `CC[n+]1ccccc1-c1c2nc(c(-c3cccc[n+]3CC)c3ccc([n-]3)c(-c3cccc[n+]3CC)c3nc(c(-c4cccc[n+]4CC)c4ccc1[n-]4)C=C3)C=C2.[Mn+3]` [MnTE-2-PyP^5+, Mn(III) meso-tetrakis(N-ethylpyridinium-2-yl)porphyrin], the “fold more potent SOD mimic than meta MnTE-3-PyP^5+” value [3] is given as 10 fold, the “SOD activity log kcat (O2^·−)” value [3] is given as 7.76 and the “E1/2 difference relative to MnTnHex-2-PyP^5+ (less positive / more negative)” value [4] is given as ~ 100 mV. For the same compound, the pIC50 [5] was 3.33, the “cytotoxicity relative to MnTnHex-2-PyP^5+ in the presence of ascorbate” value ([6]; 4T1, Hela) was “more cytotoxic” and the “cytotoxicity relative to MnTnHex-2-PyP^5+ in the presence of ascorbate” value ([6]; HCT116, Caco-2) was “equally”. For the same compound, the “effect of low levels on the cell” value [6] was “beneficial” and the “efficacy in protecting SOD-deficient E. coli” value [7] was “equally efficacious”.
For `CC[n+]1cccc(-c2c3nc(c(-c4ccc[n+](CC)c4)c4ccc([n-]4)c(-c4ccc[n+](CC)c4)c4nc(c(-c5ccc[n+](CC)c5)c5ccc2[n-]5)C=C4)C=C3)c1.[Mn+3]` [MnTE-3-PyP^5+, Mn(III) meso-tetrakis(N-ethylpyridinium-3-yl)porphyrin, reference compound], the “fold more lipophilic than ortho MnTE-2-PyP^5+” value [10] is given as 10 fold, the “fold more accumulation within E. coli cell than MnTE-2-PyP^5+” value [7] is given as 10 fold and the “efficacy in protecting SOD-deficient E. coli” value [7] is given as “equally efficacious”.
In the case of `CCCCCC[n+]1ccccc1-c1c2nc(c(-c3cccc[n+]3CCCCCC)c3ccc([n-]3)c(-c3cccc[n+]3CCCCCC)c3nc(c(-c4cccc[n+]4CCCCCC)c4ccc1[n-]4)C=C3)C=C2.[Mn+3]` [MnTnHex-2-PyP^5+, Mn(III) meso-tetrakis(N-n-hexylpyridinium-2-yl)porphyrin], the “ability to produce colonies, single agent” value [11] is listed as “did not affect”, the “SOD activity log kcat (O2^·−)” value [3] is listed as 7.48 and the pIC50 [5] is listed as 3.77. The “ability to produce colonies, single agent” value [12] was “did not affect”, the “enhancement of MnP accumulation by ascorbate in muscle” value ([13]; MnP/ascorbate vs MnP treated mice, muscle) was 54% and the “enhancement of MnP accumulation by ascorbate in tumour” value ([13]; MnP/ascorbate vs MnP treated mice, tumour) was 33%. For the same compound, the “accumulation in tumour relative to muscle from the opposite leg” value ([13]; MnTnHex-2-PyP^5+ 1 mg/kg twice daily sc, tissue homogenates) was “higher accumulation in tumour”, the “MnP concentration in the cells relative to the medium” value ([14]; 30 µM MnP in medium) was ~ 4 times and the “more MnP found within cells with MnP/ascorbate compared to MnP alone” value ([14]; 4T1 cells, depending on concentrations of ascorbate and porphyrin) was ≤ 29%. The “toxicity of MnP in its own right” value [6] was “exerted toxicity”.
